Measurements: ChEMBL document CHEMBL1124747, “Properties of the nucleic acid photoaffinity labeling agent 3-azidoamsacrine” (J Med Chem, 1990)

Tests used:
[1] = Relative toxicity against mammalian L5178Y cells at dose 0.005 mg/mL in dark-1 condition (expt-I); type: functional, Mus musculus
Outline: (§1)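 L5178Y mouse cells in suspension, 3 × 10^6 cells/mL, were exposed for 20 h at 37 °C in a shaker at 150 rpm under 5% CO2, without an activating enzyme. Light arms were irradiated for 6.5 min with a medium-pressure Hg lamp filtered to remove light below 340 nm; dark arms were not. Toxicity was taken as the Coulter-counted density of treated cells versus solvent control.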

[2] = Relative toxicity against mammalian L5178Y cells at dose 0.005 mg/mL in light-1 condition (expt-I); type: functional, Mus musculus; outline: as §1
[3] = Relative toxicity against mammalian L5178Y cells at dose 0.008 mg/mL in light-2 condition (expt-I); type: functional, Mus musculus; outline: as §1
[4] = Viability of L5178Y cells was evaluated at dose 0.005 mg/mL in dark-I condition (expt-I); type: functional, Mus musculus
Outline: (§2)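 L5178Y cells were exposed for 20 h at 3 × 10^6 cells/mL. Light arms then received 6.5 min of Hg-lamp irradiation filtered to remove light below 340 nm. Cells were washed twice in Fischer's medium, grown a further 24 h and held at 3 × 10^5 cells/mL. For viability, 200 cells were plated in soft-agar cloning medium in triplicate dishes, and colonies were counted by an automated counter after 10 days.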

[5] = Viability of L5178Y cells was evaluated at dose 0.005 mg/mL in light-I condition (expt-I); type: functional, Mus musculus; outline: as §2
[6] = Viability of L5178Y cells was evaluated at dose 0.008 mg/mL in dark-II condition (expt-I); type: functional, Mus musculus; outline: as §2
[7] = Viability of L5178Y cells was evaluated at dose 0.008 mg/mL in light-II condition (expt-I); type: functional, Mus musculus; outline: as §2
[8] = Induction frequency for L5178Y cells was evaluated at dose 0.005 mg/mL in dark condition (expt-II); type: functional, Mus musculus
Outline: (§3)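 L5178Y suspension cells (3 × 10^6/mL, 5% CO2, 37 °C, shaking) exposed 20 h without activating enzyme; light arm irradiated 6.5 min (Hg lamp, <340 nm filtered). Cells washed, grown 24 h more and kept at 3 × 10^5/mL. Viability from 200 cells in soft agar; TFT (0.1 mg/mL) resistant colonies from 10^6 cells in triplicate dishes, counted at 10 days.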

[9] = Induction frequency for L5178Y cells was evaluated at dose 0.005 mg/mL in light condition (expt-II); type: functional, Mus musculus; outline: as §3
[10] = Mean value of mutation induction for L5178Y cells was evaluated at dose 0.005 mg/mL in dark condition (expt-II); type: functional, Mus musculus
Outline: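 L5178Y cells in suspension culture, gassed with 5% CO2 in air, shaken at 150 rpm, 37 °C. Cells at 3 × 10^6/mL were dosed for 20 h, unirradiated and without activating enzyme, then washed twice in Fop and grown 24 h more. TFT-resistant mutants came from 10^6 cells plated in three dishes of cloning medium with 0.1 mg/mL TFT, colonies counted at 10 days; frequency expressed ×10^6.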

[11] = Mean value of mutation induction for L5178Y cells was evaluated at dose 0.005 mg/mL in light condition (expt-II); type: functional, Mus musculus; outline: as §3
[12] = Mutation frequency for L5178Y cells was evaluated at dose 0.005 mg/mL in dark condition (expt-II); type: functional, Mus musculus; outline: as §3
[13] = Mutation frequency for L5178Y cells was evaluated at dose 0.005 mg/mL in light condition (expt-II); type: functional, Mus musculus; outline: as §3
[14] = Induction frequency for L5178Y cells was evaluated at dose 0.005 mg/mL in light-I condition (expt-I); type: functional, Mus musculus; outline: as §3
[15] = Induction frequency for L5178Y cells was evaluated at dose 0.008 mg/mL in dark-II condition (expt-I); type: functional, Mus musculus; outline: as §3
[16] = Mean value of mutation induction for L5178Y cells was evaluated at dose 0.005 mg/mL in dark-I condition (expt-I); type: functional, Mus musculus; outline: as §3
[17] = Mean value of mutation induction for L5178Y cells was evaluated at dose 0.005 mg/mL in light-I condition (expt-I); type: functional, Mus musculus; outline: as §3
[18] = Mean value of mutation induction for L5178Y cells was evaluated at dose 0.008 mg/mL in dark-II condition (expt-I); type: functional, Mus musculus; outline: as §3
[19] = Mean value of mutation induction for L5178Y cells was evaluated at dose 0.008 mg/mL in light-II condition (expt-I); type: functional, Mus musculus; outline: as §3
[20] = Ability to block cleavage of GCC/GGC site in NaeI enzyme with the light activated test compound/DNA ratio 1(no. of sites=4); += light activation
Outline: (§4)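 pBR322 plasmid mixed with drug at 0.015, 0.12 or 0.48 mM (drug:DNA 1:8, 1:1 or 4:1), equilibrated on ice 30 min in the dark in 5 mM potassium phosphate pH 5.5, then irradiated 1 h with a medium-pressure Hg lamp (<340 nm filtered); dark set kept as control. Digested overnight with 10× excess enzyme plus DTT; fragments resolved on 1.2% agarose in TBE.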

[21] = Ability to block cleavage of GCC/GGC site in NaeI enzyme with the light activated test compound/DNA ratio 1:8(no. of sites=4); += light activation; outline: as §4
[22] = Ability to block cleavage of GCC/GGC site in NaeI enzyme with the light activated test compound/DNA ratio 4(no. of sites=4); += light activation; outline: as §4
[23] = Ability to block cleavage of […] site in NciI enzyme with the light activated test compound/DNA ratio 1(no. of sites=10); += light activation; outline: as §4
[24] = Ability to block cleavage of […] site in NciI enzyme with the light activated test compound/DNA ratio 1:8(no. of sites=10); += light activation; outline: as §4
[25] = Ability to block cleavage of […] site in NciI enzyme with the light activated test compound/DNA ratio 4(no. of sites=10); += light activation; outline: as §4
[26] = Ability to block cleavage of G/GNCC site in Restriction endonuclease Sau961 with the light activated test compound/DNA ratio 1(no. of sites=15); += light activation; outline: as §4
[27] = Ability to block cleavage of G/GNCC site in Restriction endonuclease Sau961 with the light activated test compound/DNA ratio 4(no. of sites=15); += light activation; outline: as §4
[28] = Ability to block cleavage of G/GNCC site in Restriction endonuclease Sau961 with the light activated test compound/DNA ratio 1:8(no. of sites=15); += light activation; outline: as §4
[29] = Half-life was evaluated in water in the presence of light; type: ADME
[30] = Relative toxicity against mammalian L5178Y cells at dose 0.008 mg/mL in dark-2 condition (expt-I); type: functional, Mus musculus; conditions: in the assay text read “0.008 µg/mL” for “0.008 mg/mL”; outline: as §1

Blockage activity [20]: Light activation
Blockage activity [21]: Light activation
Blockage activity [22]: Light activation
Blockage activity [23]: Light activation
Blockage activity [24]: Light activation
Blockage activity [25]: Light activation
Blockage activity [26]: Light activation
Blockage activity [27]: Light activation
Blockage activity [28]: Light activation
half-life [29]: 2.02 min
Structure (SMILES): COc1cc(NS(C)(=O)=O)ccc1Nc1c2ccccc2nc2cc(N=[N+]=[N-])ccc12.Cl
Relative toxicity [1]: 69
Relative toxicity [2]: 69
Relative toxicity [3]: 55
Viability [4]: 66.7
Viability [5]: 57
Viability [6]: 22.3
Viability [7]: 0
Induced frequency [8]: 366
Induced frequency [9]: 411
Mean value [10]: 95
Mean value [11]: 114.3
Mutation frequency [12]: 504 10e6 F
Mutation frequency [13]: 640 10e6 F
Induced frequency [14]: 280
Induced frequency [15]: 457
Mean value [16]: 99.7
Mean value [17]: 123.7
Mean value [18]: 63
Mean value [19]: 0
Relative toxicity [30]: 55
